# From ChEMBL document CHEMBL4376875, “Synthesis and Biological Evaluation of B-Cell Lymphoma 6 Inhibitors of N-Phenyl-4-pyrimidinamine Derivatives Bearing Potent Activities against Tumor Growth” (J Med Chem, 2020)
# The source made the active and inactive calls. The rule behind the calls is not given here.
# What was measured:
# SUD4 [1] = assay: Antiproliferative activity against human SUDHL4 cells assessed as living cells and S phase cells at 1.25 uM incubated for 48 hrs by Edu based flow cytometry analysis (reference value: 48.3%)
# [2] = Cytotoxicity against HAF cells assessed as reduction in cell viability incubated for 72 hrs by CCK8 assay; conditions: Homo sapiens
# [3] = Toxicity in SCID mouse xenografted with human SUDHL4 cells assessed as adverse effect on heart morphology at 5 to 10 mg/kg, iv administered 3 days once for 15 days by H and E staining analysis; type: organism-based; conditions: in vivo
# Outline: (§1)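 Male SCID mice, 6 weeks old, received 1 × 10⁷ SUDHL4 cells s.c. At about 100 mm³, mice were randomized (n = 7) to vehicle (20% 2-hydroxypropyl-β-cyclodextrin) or 5 or 10 mg/kg every 3 days i.v. for 15 days. Body weight and caliper volume (L × W² × 0.52) were recorded every 3 days. At sacrifice, tissues were fixed in 4% paraformaldehyde and paraffin-embedded for H&E or Ki67 IHC. Tumor mRNA was assayed by qPCR.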
# Toledo [4] = assay: Effect on CXCR4 mRNA expression in BCL6-negative human Toledo cells at 1.25 to 5 uM incubated for 24 hrs by RT-PCR analysis; type: functional, cell-based
# Outline: (§2)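 Toledo cells (BCL6-independent) were exposed to 1.25, 2.50 or 5.00 μM for 24 h, then mRNA was collected. Target-gene transcripts were quantified by real-time quantitative PCR against vehicle control.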
# Toledo [5] = assay: Effect on CD80 mRNA expression in BCL6-negative human Toledo cells at 1.25 to 5 uM incubated for 24 hrs by RT-PCR analysis; type: functional, cell-based
# Outline: as §2
# [6] = Metabolic stability in human liver microsomes assessed as compound remaining measured after 60 mins; type: ADME, Microsome; conditions: read-out: Stability
# [7] = Toxicity in SCID mouse xenografted with human SUDHL4 cells assessed as adverse effect on lungs morphology at 5 to 10 mg/kg, iv administered 3 days once for 15 days by H and E staining analysis; type: organism-based; conditions: in vivo
# Outline: as §1
# Toledo [8] = assay: Antiproliferative activity against BCL6-negative human Toledo cells assessed as reduction in cell viability incubated for 72 hrs by CCK8 assay
# [9] = Toxicity in SCID mouse xenografted with human SUDHL4 cells assessed as reduction in body weight at 5 to 10 mg/kg, iv administered 3 days once for 15 days and measured every 3 days; type: organism-based; conditions: in vivo
# Outline: as §1
# Farage [10] = conditions: Homo sapiens, 0.25 to 2 uM
# [11] = Toxicity in SCID mouse xenografted with human SUDHL4 cells assessed as adverse effect on liver morphology at 5 to 10 mg/kg, iv administered 3 days once for 15 days by H and E staining analysis; type: organism-based; conditions: in vivo
# Outline: as §1
# SUD4 [12] = assay: Induction of apoptosis in human SUDHL4 cells assessed as late apoptotic cells at 2.5 uM incubated for 48 hrs by annexin V-FITC and propidium iodide staining based flow cytometry analysis (reference value: 1.39%); type: functional
# SUD4 [13] = assay: Antiproliferative activity against human SUDHL4 cells assessed as reduction in living cells incubated for 48 hrs by Edu based flow cytometry analysis; type: functional, cell-based
# Outline: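 SUDHL4 cells were treated for 48 h, then pulsed with 10 μM EdU for 2 h, fixed, permeabilized and stained with EdU/Alexa Fluor Azide 488 for 30 min. Living and S-phase cells were counted by flow cytometry. Triplicate.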
# SUD4 [14] = assay: Antiproliferative activity against human SUDHL4 cells assessed as living cells and S phase cells at 2.5 uM incubated for 48 hrs by Edu based flow cytometry analysis (reference value: 48.3%)
# Mus musculus [15] = organism: Mus musculus; conditions: C57BL/6, 10 mg/kg
# [16] = Toxicity in SCID mouse xenografted with human SUDHL4 cells assessed as adverse effect on kidney morphology at 5 to 10 mg/kg, iv administered 3 days once for 15 days by H and E staining analysis; type: organism-based; conditions: in vivo
# Outline: as §1
# [17] = Toxicity in SCID mouse xenografted with human SUDHL4 cells assessed as adverse effect on spleen morphology at 5 to 10 mg/kg, iv administered 3 days once for 15 days by H and E staining analysis; type: organism-based; conditions: in vivo
# Outline: as §1
# Mus musculus [18] = assay: Upregulation of CXCR4 mRNA expression in SCID mouse xenografted with human SUDHL4 cells at 5 to 10 mg/kg, iv administered 3 days once for 15 days by qPCR analysis; type: functional, organism-based
# Outline: as §1
# Toledo [19] = assay: Effect on p53 mRNA expression in BCL6-negative human Toledo cells at 1.25 to 5 uM incubated for 24 hrs by RT-PCR analysis; type: functional, cell-based
# Outline: as §2
# SUD4 [20] = assay: Antitumor activity against human SUDHL4 cells xenografted in SCID mouse assessed as reduction in tumor growth at 5 mg/kg, iv administered 3 days once for 15 days and measured every 3 days; type: functional, organism-based
# Outline: as §1
# NCM460 = assay: Cytotoxicity against human NCM460 cells assessed as reduction in cell viability incubated for 72 hrs by CCK8 assay; conditions: NCM460, 72 h
# DOHH-2 = assay: Antiproliferative activity against human DOHH2 cells assessed as reduction in cell viability incubated for 72 hrs by CCK8 assay; conditions: DOHH-2, 72 h
# SUD4 [21] = assay: Induction of apoptosis in human SUDHL4 cells assessed as late apoptotic cells at 1.25 uM incubated for 48 hrs by annexin V-FITC and propidium iodide staining based flow cytometry analysis (reference value: 1.39%); type: functional
# Toledo [22] = conditions: Homo sapiens, 0.25 to 2 uM
# SUD4 [23] = assay: Antitumor activity against human SUDHL4 cells xenografted in SCID mouse assessed as reduction in Ki67 expression in tumor at 5 mg/kg, iv administered 3 days once for 15 days by Ki67-staining based immunohistochemistry; type: functional, organism-based
# Outline: as §1
# Toledo [24] = assay: Effect on CD69 mRNA expression in BCL6-negative human Toledo cells at 1.25 to 5 uM incubated for 24 hrs by RT-PCR analysis; type: functional, cell-based
# Outline: as §2
# Farage [25] = assay: Antiproliferative activity against human Farage cells assessed as reduction in cell viability incubated for 72 hrs by CCK8 assay
# SUD4 [26] = assay: Induction of apoptosis in human SUDHL4 cells assessed as late apoptotic cells at 0.625 uM incubated for 48 hrs by annexin V-FITC and propidium iodide staining based flow cytometry analysis (reference value: 1.39%); type: functional
# L02 = assay: Cytotoxicity against human LO2 cells assessed as reduction in cell viability incubated for 72 hrs by CCK8 assay; conditions: L02, 72 h
# [27] = Protein binding in human plasma assessed as unbound fraction; type: ADME, cell-free
# Outline: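 Human plasma protein binding was measured by a contract laboratory.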
# Mus musculus [28] = assay: Upregulation of CD69 mRNA expression in SCID mouse xenografted with human SUDHL4 cells at 5 to 10 mg/kg, iv administered 3 days once for 15 days by qPCR analysis; type: functional, organism-based
# Outline: as §1
# Toledo [29] = assay: Effect on CDKN1A mRNA expression in BCL6-negative human Toledo cells at 1.25 to 5 uM incubated for 24 hrs by RT-PCR analysis; type: functional, cell-based
# Outline: as §2
# SUD4 [30] = assay: Antiproliferative activity against human SUDHL4 cells assessed as living cells and S phase cells at 0.625 uM incubated for 48 hrs by Edu based flow cytometry analysis (reference value: 48.3%)
structure (smiles),measurement,setting,value
COc1cc(Nc2nc(N3C[C@@H](C)N[C@@H](C)C3)ncc2F)ccc1NC(=O)c1ccc(C2=CCCC2)s1,Activity,SUD4 [1],12.5%
same,IC50,[2],26.4 µM
same,Activity,[3],Non-Toxic
same,Activity,Toledo [4],inactive
same,Activity,Toledo [5],inactive
same,remaining at 1 h,[6],102%
same,Activity,[7],Non-Toxic
same,IC50,Toledo [8],3.25 µM
same,Activity,[9],Non-Toxic
same,inhibition,Farage [10],inactive
same,Activity,[11],Non-Toxic
same,Activity,SUD4 [12],67.3%
same,Activity,SUD4 [13],Dose-dependent effect
same,Activity,SUD4 [14],6.6%
same,inhibition,Mus musculus [15],Active
same,Activity,[16],Non-Toxic
same,Activity,[17],Non-Toxic
same,Activity,Mus musculus [18],Active
same,Activity,Toledo [19],inactive
same,Activity,SUD4 [20],Active
same,IC50,NCM460,32.4 µM
same,IC50,DOHH-2,1.21 µM
same,Activity,SUD4 [21],12.5%
same,inhibition,Toledo [22],inactive
same,Activity,SUD4 [23],Active
same,Activity,Toledo [24],inactive
same,IC50,Farage [25],1.26 µM
same,Activity,SUD4 [26],3.35%
same,IC50,L02,13.1 µM
same,fraction unbound,[27],0.076
same,Activity,Mus musculus [28],Active
same,Activity,Toledo [29],inactive
same,Activity,SUD4 [30],27.3%
